The source made the active and inactive calls. The calls are words filed in the database; no cut-off is given here.
What was measured:
[1] = Antiproliferative activity against human BGC823 cells assessed as growth inhibition after 24 to 48 hrs by CCK8 assay; format: functional, cell-based; settings: BGC-823
Procedure, shortened: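 The CCK8 assay was run on BGC823 cells alongside HeLa and HepG2 cells. Inhibition of cell proliferation was reported as IC50.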

[2] = test system: HeLa; assay: cells; format: functional, cell-based; settings: Homo sapiens
[3] = test system: HepG2; assay: cells; format: functional, cell-based; settings: Homo sapiens;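 further: antiproliferative effect read out as growth inhibition by CCK8 assay, measured after 24–48 h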
[4] = Antiproliferative activity against human macrophages assessed as alteration in cell morphology after 24 hrs by CCK8 assay; format: cell-based, Macrophage
[5] = target: Epidermal growth factor receptor (Homo sapiens, UniProt P00533); format: cell-based, Sf-9
[6] = test system: HeLa; assay: Antimetastatic activity against human HeLa cells at 0.08 to 0.12 uM by transwell migration assay; format: functional, cell-based
Procedure, shortened: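 HeLa cell migration was tested at 0.08, 0.10 and 0.12 µM. Migrating cells are expressed as a percentage of an untreated control set at 100%. Data are mean ± SD, with p < 0.05 versus control.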

[7] = test system: HeLa; assay: Toxicity against human HeLa cells assessed as survival at 0.14 uM by CCK8 assay; format: cell-based
Procedure, shortened: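 HeLa survival ratio was measured against compound concentration by CCK8 assay, including 0.14 µM. This was done before the migration testing.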

Sequence of Epidermal growth factor receptor (P00533 whole entry): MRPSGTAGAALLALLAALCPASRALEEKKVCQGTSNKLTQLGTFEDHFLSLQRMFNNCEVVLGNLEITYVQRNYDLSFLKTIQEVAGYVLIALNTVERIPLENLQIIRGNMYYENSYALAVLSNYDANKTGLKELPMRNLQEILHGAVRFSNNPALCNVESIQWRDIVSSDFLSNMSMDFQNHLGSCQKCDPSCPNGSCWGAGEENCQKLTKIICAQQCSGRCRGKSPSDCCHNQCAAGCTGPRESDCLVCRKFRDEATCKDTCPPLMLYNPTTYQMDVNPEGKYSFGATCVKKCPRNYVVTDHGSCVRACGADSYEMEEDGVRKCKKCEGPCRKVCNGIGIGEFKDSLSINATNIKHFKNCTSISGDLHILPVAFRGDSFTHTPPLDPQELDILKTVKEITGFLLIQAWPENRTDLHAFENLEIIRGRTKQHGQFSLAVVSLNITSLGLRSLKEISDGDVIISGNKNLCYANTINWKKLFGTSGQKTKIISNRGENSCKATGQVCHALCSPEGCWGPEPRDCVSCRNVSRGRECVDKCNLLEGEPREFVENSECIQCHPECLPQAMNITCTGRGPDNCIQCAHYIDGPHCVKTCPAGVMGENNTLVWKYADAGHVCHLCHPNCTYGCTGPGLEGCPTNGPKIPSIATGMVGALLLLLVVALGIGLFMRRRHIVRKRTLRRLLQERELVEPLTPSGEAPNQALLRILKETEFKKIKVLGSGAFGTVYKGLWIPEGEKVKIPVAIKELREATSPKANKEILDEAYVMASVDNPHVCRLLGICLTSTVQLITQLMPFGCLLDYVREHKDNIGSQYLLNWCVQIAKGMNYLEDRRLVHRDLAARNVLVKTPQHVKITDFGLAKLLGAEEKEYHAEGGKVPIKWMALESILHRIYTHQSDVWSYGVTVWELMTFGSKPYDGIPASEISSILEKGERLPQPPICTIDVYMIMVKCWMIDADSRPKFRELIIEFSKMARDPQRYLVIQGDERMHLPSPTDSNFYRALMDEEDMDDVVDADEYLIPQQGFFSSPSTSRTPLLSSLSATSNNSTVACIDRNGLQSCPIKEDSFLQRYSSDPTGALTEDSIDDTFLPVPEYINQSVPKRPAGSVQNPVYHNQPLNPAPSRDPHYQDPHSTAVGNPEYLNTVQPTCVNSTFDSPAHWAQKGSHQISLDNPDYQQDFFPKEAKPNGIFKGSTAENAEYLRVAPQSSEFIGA

O=C1CSC(N2N=C(c3ccc(Br)cc3)CC2c2cccc3ccccc23)=N1 (centres undefined)
IC50 [1]: 14.6 µM
IC50 [2]: 5.81 µM
IC50 [3]: 13.4 µM

COc1ccc(C2=NN(C3=NC(=O)CS3)C(c3ccc4ccccc4c3)C2)cc1 (centres undefined)
IC50 [1]: 6.94 µM
IC50 [2]: 1.48 µM
IC50 [3]: 10.4 µM
CC50 at 24 h [4]: 363 µM

Cc1ccc(C2=NN(C3=NC(=O)CS3)C(c3cccc4ccccc34)C2)cc1C (centres undefined)
IC50 [1]: 7.11 µM
IC50 [2]: 1.33 µM
IC50 [3]: 5.94 µM
IC50 [5]: 1.32 µM
CC50 at 24 h [4]: 383 µM

O=C1CSC(N2N=C(c3ccc(F)cc3)CC2c2ccc3ccccc3c2)=N1 (centres undefined)
IC50 [1]: 14.9 µM
IC50 [2]: 9.17 µM
IC50 [3]: 24.1 µM

O=C1CSC(N2N=C(c3ccccc3)CC2c2ccc3ccccc3c2)=N1 (centres undefined)
IC50 [1]: 8.86 µM
IC50 [2]: 3.18 µM
IC50 [3]: 15.7 µM
IC50 [5]: 6.31 µM
CC50 at 24 h [4]: 345 µM

Cc1ccc(C2=NN(C3=NC(=O)CS3)C(c3ccc4ccccc4c3)C2)cc1C (centres undefined)
IC50 [1]: 6.02 µM
IC50 [2]: 0.86 µM
IC50 [3]: 8.49 µM
IC50 [5]: 0.12 µM
Activity [6]: Active
CC50 at 24 h [4]: 397 µM
Activity [7]: Non-toxic

O=C1CSC(N2N=C(c3ccc(F)cc3)CC2c2cccc3ccccc23)=N1 (centres undefined)
IC50 [1]: 19.3 µM
IC50 [2]: 11.2 µM
IC50 [3]: 19.5 µM

O=C1CSC(N2N=C(c3ccc(Cl)cc3)CC2c2ccc3ccccc3c2)=N1 (centres undefined)
IC50 [1]: 13.2 µM
IC50 [2]: 6.32 µM
IC50 [3]: 20.4 µM

O=C1CSC(N2N=C(c3ccc(Br)cc3)CC2c2ccc3ccccc3c2)=N1 (centres undefined)
IC50 [1]: 11.7 µM
IC50 [2]: 4.22 µM
IC50 [3]: 18.2 µM

COc1ccc(C2=NN(C3=NC(=O)CS3)C(c3cccc4ccccc34)C2)cc1 (centres undefined)
IC50 [1]: 8.21 µM
IC50 [2]: 2.54 µM
IC50 [3]: 7.85 µM
IC50 [5]: 5.53 µM
CC50 at 24 h [4]: 273 µM

Cc1ccc(C2=NN(C3=NC(=O)CS3)C(c3cccc4ccccc34)C2)cc1 (centres undefined)
IC50 [1]: 10 µM
IC50 [2]: 3.21 µM
IC50 [3]: 8.66 µM

Cc1ccc(C2=NN(C3=NC(=O)CS3)C(c3ccc4ccccc4c3)C2)cc1 (centres undefined)
IC50 [1]: 7.79 µM
IC50 [2]: 1.76 µM
IC50 [3]: 12.7 µM
IC50 [5]: 3.25 µM

O=C1CSC(N2N=C(c3ccccc3)CC2c2cccc3ccccc23)=N1 (centres undefined)
IC50 [1]: 11.2 µM
IC50 [2]: 4.62 µM
IC50 [3]: 10.1 µM

O=C1CSC(N2N=C(c3ccc(Cl)cc3)CC2c2cccc3ccccc23)=N1 (centres undefined)
IC50 [1]: 16.4 µM
IC50 [2]: 8.84 µM
IC50 [3]: 16.4 µM
